ChEMBL document CHEMBL4311953, “Targeting DNA Repair in Tumor Cells via Inhibition of ERCC1-XPF” (J Med Chem, 2019)
Active and inactive are the calls of the source. The calls are words filed in the database; no cut-off is given here.

Experiments:
[1] = target: T1, DNA excision repair protein ERCC-1/DNA repair endonuclease XPF (Homo sapiens) (UniProt P07992+Q92889); assay: Inhibition of human His6-tagged ERCC1-XPF endonuclease activity expressed in Escherichia coli BL21 (DE3) at 8 uM using [6-FAM-5'-CAGCGCTCGG(20T)CCGAGCGCTG-3'-dabcyl] as substrate measured for 12 mins by fluorescence assay
Outline: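 Real-time incision of 100 nM 6-FAM/dabcyl stem-loop substrate by 25 ng recombinant ERCC1-XPF in 50 mM Tris-Cl pH 8, 20 mM NaCl, 0.5 mM DTT, 0.75 mM MnCl₂ at 25°C; fluorescence (ex 485/em 520 nm) read for 12 min.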

Cytochrome P450 2D6 = Cytochrome P450 2D6 (Homo sapiens, UniProt P10635); assay: Inhibition of CYP2D6 (unknown origin); format: ADME
Cytochrome P450 1A2 = target: T2, Cytochrome P450 1A2 (Homo sapiens, UniProt P05177); assay: Inhibition of CYP1A2 (unknown origin); format: ADME
T2 sequence (P05177 whole entry): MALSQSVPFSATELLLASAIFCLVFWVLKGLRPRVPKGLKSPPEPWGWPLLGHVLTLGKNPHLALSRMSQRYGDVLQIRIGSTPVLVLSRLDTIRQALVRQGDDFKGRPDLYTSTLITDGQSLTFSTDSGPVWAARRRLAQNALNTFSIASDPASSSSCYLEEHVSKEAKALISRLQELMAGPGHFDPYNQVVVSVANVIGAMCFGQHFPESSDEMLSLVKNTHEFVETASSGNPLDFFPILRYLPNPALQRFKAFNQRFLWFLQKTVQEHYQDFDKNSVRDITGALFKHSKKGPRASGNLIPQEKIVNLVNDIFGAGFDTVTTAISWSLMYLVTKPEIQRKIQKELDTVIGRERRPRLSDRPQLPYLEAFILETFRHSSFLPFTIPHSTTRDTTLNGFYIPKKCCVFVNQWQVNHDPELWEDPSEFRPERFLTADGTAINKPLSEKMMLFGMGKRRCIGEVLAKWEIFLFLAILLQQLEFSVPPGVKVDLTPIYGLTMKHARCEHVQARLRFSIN

Cytochrome P450 3A4 = Cytochrome P450 3A4 (Homo sapiens, UniProt P08684); assay: Inhibition of CYP3A4 (unknown origin) using midazolam as substrate; format: ADME
Cytochrome P450 2C19 = Cytochrome P450 2C19 (Homo sapiens, UniProt P33261); assay: Inhibition of CYP2C19 (unknown origin); format: ADME
[2] = target: T3, DNA excision repair protein ERCC-1/DNA repair endonuclease XPF (Homo sapiens, UniProt P07992+Q92889)
T3 sequence (P07992 whole entry): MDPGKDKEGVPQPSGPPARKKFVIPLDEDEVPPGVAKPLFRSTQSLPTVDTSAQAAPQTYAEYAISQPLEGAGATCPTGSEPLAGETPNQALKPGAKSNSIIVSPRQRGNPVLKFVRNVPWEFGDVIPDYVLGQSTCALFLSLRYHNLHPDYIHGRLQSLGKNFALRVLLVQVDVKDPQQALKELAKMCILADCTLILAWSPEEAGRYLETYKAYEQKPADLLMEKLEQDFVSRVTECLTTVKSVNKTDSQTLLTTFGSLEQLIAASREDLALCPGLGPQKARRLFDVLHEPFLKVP
T3 sequence (Q92889 whole entry): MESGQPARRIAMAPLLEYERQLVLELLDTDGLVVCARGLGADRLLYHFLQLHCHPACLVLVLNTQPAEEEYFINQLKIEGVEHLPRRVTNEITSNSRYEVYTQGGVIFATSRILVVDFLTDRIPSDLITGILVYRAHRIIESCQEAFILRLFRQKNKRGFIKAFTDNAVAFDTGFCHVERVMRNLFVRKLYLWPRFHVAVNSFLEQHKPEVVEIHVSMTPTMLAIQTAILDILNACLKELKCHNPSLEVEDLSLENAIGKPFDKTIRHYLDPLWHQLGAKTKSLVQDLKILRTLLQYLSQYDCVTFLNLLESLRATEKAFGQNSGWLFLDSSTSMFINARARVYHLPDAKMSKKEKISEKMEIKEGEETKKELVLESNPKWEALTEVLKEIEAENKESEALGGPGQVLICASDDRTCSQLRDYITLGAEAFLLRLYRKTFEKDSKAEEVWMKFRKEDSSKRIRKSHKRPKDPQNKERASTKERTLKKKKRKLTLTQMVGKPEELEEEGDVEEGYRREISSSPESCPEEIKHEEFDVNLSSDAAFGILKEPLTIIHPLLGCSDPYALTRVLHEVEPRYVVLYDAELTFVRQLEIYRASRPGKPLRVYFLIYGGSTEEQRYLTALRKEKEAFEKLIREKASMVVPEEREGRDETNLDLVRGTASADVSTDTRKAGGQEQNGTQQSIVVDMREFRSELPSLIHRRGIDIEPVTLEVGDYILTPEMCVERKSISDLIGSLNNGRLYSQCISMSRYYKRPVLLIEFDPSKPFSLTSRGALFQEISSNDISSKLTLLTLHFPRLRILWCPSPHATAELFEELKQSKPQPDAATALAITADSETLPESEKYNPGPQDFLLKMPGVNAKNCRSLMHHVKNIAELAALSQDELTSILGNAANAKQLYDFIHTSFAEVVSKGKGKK

[3] = Protein binding in serum (unknown origin); format: ADME, cell-free
[4] = Efflux ratio of permeability in human Caco2 cells; format: ADME, cell-based; conditions: Caco-2
[5] = Stability of the compound in human liver microsomes; format: ADME, Microsome
Cytochrome P450 2C9 = Cytochrome P450 2C9 (Homo sapiens, UniProt P11712); assay: Inhibition of CYP2C9 (unknown origin); format: ADME
HCT-116 [6] = assay: Potentiation of cyclophosphamide-induced cytotoxicity against human HCT116 cells assessed as reduction in colony formation at 2 uM incubated for 4 hrs prior to 300 uM cyclophosphamide addition for 24 hrs followed by compound washout and subsequent compound redosing and measured after 8 days by crystal violet staining-based assay; format: functional; parameters: scale not given: the % may be the effect or the level left
Outline: (§1)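 HCT-116 cells plated in triplicate, attached overnight, pretreated 4 h with 1 or 2 μM compound, then cyclophosphamide (0-300 μM) added for 24 h; medium replaced with compound alone and incubated 8 more days at 37°C, 5% CO₂. Crystal violet colonies counted, surviving fraction calculated; three independent sets, Student's t-test.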

[7] = target: T1, DNA excision repair protein ERCC-1/DNA repair endonuclease XPF (Homo sapiens); assay: Binding affinity to human His6-tagged ERCC1-XPF expressed in Escherichia coli BL21 (DE3) assessed as tryptophan fluorescence quenching at 2 uM by spectrofluorimetric method relative to control
Outline: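 Intrinsic tryptophan fluorescence of purified ERCC1-XPF (13–20 nM) with 2 μM ligand added from stock, protein dilution kept below 3%; excitation 295 nm, quenching read at 330 nm, room temperature.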

[8] = target: T1, DNA excision repair protein ERCC-1/DNA repair endonuclease XPF (Homo sapiens); assay: Inhibition of ERCC1-XPF-mediated nucleotide excision repair in human HCT116 cells assessed as reduction in removal of UV-induced cyclobutane pyrimidine dimer by measuring cyclobutane pyrimidine dimer level at 2 uM incubated for 1 hr prior to compound washout followed by 8 J/m2 UV irradiation and subsequent compound addition and measured after 24 hrs by DAPI staining-based immunofluorescence assay (reference value: 80%); format: cell-based; parameters: scale not given: the % may be the effect or the level left
Outline: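 HCT-116 cells on coverslips, 1 h compound pretreatment, 8 J/m² UV-C (254 nm), then fresh medium with compound at 37°C up to 24 h. Fixed, HCl-denatured, stained with anti-thymine dimer antibody plus fluorescent secondary, DAPI mount. Intensity from 50 random cells per treatment, normalized; Student's t-test.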

[9] = Binding affinity to 6-FAM-5'-CAGCGCTCGG(20T)CCGAGCGCTG-3'-dabcyl DNA (unknown origin) by spectrofluorimetric method
Outline: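 FAM/dabcyl-labelled stem-loop DNA substrate excited at 490 nm, emission at 520 nm followed as a function of ligand concentration; Kd obtained by nonlinear regression assuming unimodal binding.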

[10] = target: T1, DNA excision repair protein ERCC-1/DNA repair endonuclease XPF (Homo sapiens); assay: Binding affinity to human N-terminal His6-tagged RED-tris-NTA labelled ERCC1 (96 to 297 residues)-XPF (667 to 916 residues) expressed in Escherichia coli BL21 (DE3) at 10 uM measured after 20 mins by microscale thermophoresis assay
Outline: (§2)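 Truncated His-tagged dERCC1 (96-297) and dXPF (667-916) from BL21(DE3), labelled with RED-tris-NTA, at 20 nM singly or as equimolar dimer in 20 mM HEPES pH 7.4, 50 mM NaCl, 1 mM DTT, 2 mM MgCl2, 5% glycerol, 0.01% CHAPS; 10 μM compound or DMSO, 20 min room temperature; MST at high power, 670 nm emission.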

HCT-116 [11] = assay: Cytotoxicity against human HCT116 cells assessed as reduction in colony formation at 1 to 2 uM; conditions: hct-116, 2 µM
HCT-116 [12] = assay: Phototoxicity against human HCT116 cells assessed as reduction in colony formation at 2 uM incubated for 1 hr prior to compound washout followed by 254 nm UV irradiation and subsequent compound addition measured after 10 days by crystal violet staining-based assay; format: functional, cell-based
Outline: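 HCT-116 cells plated in triplicate (100-800 cells), attached overnight, treated 1 h with 1 or 2 μM compound, exposed to 0-10 J/m² 254 nm UV-C, then grown 10 days with inhibitor at 37°C, 5% CO₂. Crystal violet stained colonies counted; plating efficiency and surviving fraction calculated; three independent sets.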

[13] = Binding affinity to RED-tris-NTA at 10 uM measured after 20 mins by microscale thermophoresis assay; outline: as §2
[14] = target: T1, DNA excision repair protein ERCC-1/DNA repair endonuclease XPF (Homo sapiens); assay: Time dependent inhibition of human His6-tagged ERCC1-XPF endonuclease activity expressed in Escherichia coli BL21 (DE3) at 3 uM using [6-FAM-5'-CAGCGCTCGG(20T)CCGAGCGCTG-3'-dabcyl] as substrate in presence of 5 to 10% DMSO by fluorescence assay
Outline: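 ERCC1-XPF preincubated with 3 μM compound in 10% or 5% DMSO; reactions started at T0 with substrate, or at T12 […]. Same stem-loop incision read-out (ex 485/em 520) in Tris-Cl pH 8, MnCl2 buffer at 25°C.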

HCT-116 [15] = assay: Potentiation of cyclophosphamide-induced cytotoxicity against human XPF-knockout HCT116 cells assessed as reduction in colony formation at 2 uM incubated for 4 hrs prior to 50 uM cyclophosphamide addition for 24 hrs followed by compound washout and subsequent compound redosing and measured after 8 days by crystal violet staining-based assay; format: functional, cell-based
HCT-116 [16] = assay: Potentiation of cyclophosphamide-induced cytotoxicity against human XPF-knockout HCT116 cells assessed as reduction in colony formation at 2 uM incubated for 4 hrs prior to 300 uM cyclophosphamide addition for 24 hrs followed by compound washout and subsequent compound redosing and measured after 8 days by crystal violet staining-based assay; format: functional; parameters: scale not given: the % may be the effect or the level left
HCT-116 [17] = assay: Potentiation of cyclophosphamide-induced cytotoxicity against human HCT116 cells assessed as reduction in colony formation at 2 uM incubated for 4 hrs prior to 50 uM cyclophosphamide addition for 24 hrs followed by compound washout and subsequent compound redosing and measured after 8 days by crystal violet staining-based assay; format: functional, cell-based; outline: as §1
[18] = target: T1, DNA excision repair protein ERCC-1/DNA repair endonuclease XPF (Homo sapiens); assay: Inhibition of ERCC1-XPF-mediated nucleotide excision repair in human HCT116 cells assessed as reduction in removal of UV-induced cyclobutane pyrimidine dimer at 2 uM incubated for 1 hr prior to compound washout followed by 8 J/m2 UV irradiation and subsequent compound addition and measured after 24 hrs by DAPI staining-based immunofluorescence assay; format: cell-based
Outline: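 HCT-116 cells on coverslips pretreated 1 h with compound, then 8 J/m² UV-C (254 nm) and re-fed medium with compound; incubated at 37°C up to 24 h. Methanol-fixed, HCl-denatured cells stained with anti-thymine dimer antibody and fluorescent secondary, DAPI mounted. Intensity quantified from 50 random cells per treatment; Student's t-test.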

Cytochrome P450 3A4, sequence (P08684 whole entry): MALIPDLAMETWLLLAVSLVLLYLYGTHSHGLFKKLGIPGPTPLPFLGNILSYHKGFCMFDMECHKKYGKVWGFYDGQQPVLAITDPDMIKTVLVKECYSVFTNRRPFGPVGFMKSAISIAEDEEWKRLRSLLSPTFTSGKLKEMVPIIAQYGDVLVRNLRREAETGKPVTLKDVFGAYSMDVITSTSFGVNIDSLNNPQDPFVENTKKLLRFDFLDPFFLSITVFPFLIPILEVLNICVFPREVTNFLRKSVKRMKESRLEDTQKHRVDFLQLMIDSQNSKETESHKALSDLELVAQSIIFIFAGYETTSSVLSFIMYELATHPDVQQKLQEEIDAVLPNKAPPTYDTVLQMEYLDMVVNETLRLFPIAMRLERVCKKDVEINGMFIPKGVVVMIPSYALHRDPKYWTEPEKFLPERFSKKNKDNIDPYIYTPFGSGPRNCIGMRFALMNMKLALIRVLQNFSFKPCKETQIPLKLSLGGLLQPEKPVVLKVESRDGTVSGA
Cytochrome P450 2C9, sequence (P11712 whole entry): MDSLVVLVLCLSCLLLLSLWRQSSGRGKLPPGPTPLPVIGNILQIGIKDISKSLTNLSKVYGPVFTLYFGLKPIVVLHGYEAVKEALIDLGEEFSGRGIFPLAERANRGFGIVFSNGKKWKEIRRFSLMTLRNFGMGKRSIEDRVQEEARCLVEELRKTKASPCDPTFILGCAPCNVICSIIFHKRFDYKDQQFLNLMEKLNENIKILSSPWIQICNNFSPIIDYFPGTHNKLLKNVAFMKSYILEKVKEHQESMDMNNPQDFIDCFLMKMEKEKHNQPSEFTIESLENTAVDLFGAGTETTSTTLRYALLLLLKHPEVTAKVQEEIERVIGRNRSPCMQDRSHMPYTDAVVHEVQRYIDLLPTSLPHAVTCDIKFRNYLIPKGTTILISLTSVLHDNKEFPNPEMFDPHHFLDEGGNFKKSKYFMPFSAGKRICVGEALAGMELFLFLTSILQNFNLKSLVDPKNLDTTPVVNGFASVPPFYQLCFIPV
Cytochrome P450 2D6, sequence (P10635 whole entry): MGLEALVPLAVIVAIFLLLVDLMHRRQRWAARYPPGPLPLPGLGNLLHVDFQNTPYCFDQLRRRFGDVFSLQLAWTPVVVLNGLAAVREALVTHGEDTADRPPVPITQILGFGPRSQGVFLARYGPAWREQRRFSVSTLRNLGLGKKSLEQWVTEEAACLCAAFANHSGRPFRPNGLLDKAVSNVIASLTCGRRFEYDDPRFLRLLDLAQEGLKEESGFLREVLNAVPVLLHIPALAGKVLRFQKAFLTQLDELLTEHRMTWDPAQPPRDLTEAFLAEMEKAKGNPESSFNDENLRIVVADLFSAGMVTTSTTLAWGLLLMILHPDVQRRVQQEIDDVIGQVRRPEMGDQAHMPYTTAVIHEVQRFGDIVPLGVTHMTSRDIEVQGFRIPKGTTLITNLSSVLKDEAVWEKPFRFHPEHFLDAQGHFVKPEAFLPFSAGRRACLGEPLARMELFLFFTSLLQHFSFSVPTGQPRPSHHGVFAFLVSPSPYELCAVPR
Cytochrome P450 2C19, sequence (P33261 whole entry): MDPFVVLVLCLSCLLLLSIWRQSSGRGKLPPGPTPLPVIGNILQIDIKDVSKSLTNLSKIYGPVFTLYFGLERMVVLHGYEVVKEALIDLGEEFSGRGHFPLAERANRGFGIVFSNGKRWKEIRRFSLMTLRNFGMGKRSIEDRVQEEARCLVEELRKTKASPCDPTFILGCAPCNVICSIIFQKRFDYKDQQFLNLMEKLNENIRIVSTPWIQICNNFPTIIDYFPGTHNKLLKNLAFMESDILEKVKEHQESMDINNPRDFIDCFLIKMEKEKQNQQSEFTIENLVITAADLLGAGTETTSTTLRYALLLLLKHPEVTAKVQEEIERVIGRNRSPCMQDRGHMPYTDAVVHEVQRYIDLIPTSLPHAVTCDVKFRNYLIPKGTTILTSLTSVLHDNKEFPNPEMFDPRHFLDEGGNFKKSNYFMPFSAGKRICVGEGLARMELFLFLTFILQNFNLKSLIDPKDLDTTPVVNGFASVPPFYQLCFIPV

COc1ccc2nc3cc(Cl)ccc3c(Nc3ccc(O)c(CN4CCN(C)CC4)c3)c2c1
inhibition [1]: Active | IC50 (Cytochrome P450 2D6): 1000 to 10000 nM | IC50 (Cytochrome P450 1A2): 10000 to 50000 nM | IC50 (Cytochrome P450 3A4): 1000 to 10000 nM | IC50 (Cytochrome P450 2C19): 10000 to 50000 nM | IC50 [2]: 1860 nM | PB [3]: Active | efflux ratio [4]: 11.2 | Stability [5]: Unstable | IC50 (Cytochrome P450 2C9): 10000 to 50000 nM

COc1ccc2nc3cc(Cl)ccc3c(Nc3ccc(O)c(CN4CCN(CCN(C)C)CC4)c3)c2c1
inhibition [1]: Active | Activity (HCT-116 [6]): 100% | Activity [7]: 23% | IC50 (Cytochrome P450 2D6): > 1000 nM | Activity [8]: 60% | Kd [9]: 2100 nM | Activity [10]: Active | IC50 (Cytochrome P450 3A4): > 1000 nM | IC50 (Cytochrome P450 2C19): > 1000 nM | PB [3]: Active | Activity (HCT-116 [11]): Non-Toxic | Activity (HCT-116 [12]): Active | Activity [13]: inactive | TDI [14]: Active | Activity (HCT-116 [15]): Active | Activity (HCT-116 [16]): 100% | IC50 (Cytochrome P450 2C9): > 1000 nM | Activity (HCT-116 [17]): Active

COc1ccc2nc3cc(Cl)ccc3c(Nc3ccc(O)c(CN4CCN(C5CCCCC5)CC4)c3)c2c1
inhibition [1]: Active

COc1ccc2nc3cc(Cl)ccc3c(Nc3ccc(O)c(CN4CCN(c5ccc(Cl)c(Cl)c5)CC4)c3)c2c1
Activity [7]: 3% | inhibition [18]: inactive
